The source of these data is paper PMC6448596 (Cell reports, 2019).

The test system of one series is WDR5. The series can be described thus: Surface plasmon resonance direct affinity measurement. Format: binding, Human. Put shortly:
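Enhanced SPR (eSPR) was run externally using purified WDR5 supplied by the authors. Test compounds were prepared as 30 mM DMSO stock solutions.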

For the next series, the target named is MLL1 complex (Homo sapiens, UniProt P61964). The series can be described thus: MLL1 HMT assay. Format: biochemical.
Series [1] concerns MV4:11 cells. The series can be described thus: Proliferation assay. Format: cell-based, human. The settings on record: MV4:11, 3 days, mean with SEM. Put shortly:
(§1)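 CellTiter-Glo, 5,000 cells/well. Cells received 0.1% DMSO or at least five two-fold dilutions of test compound (top 50 μM, final DMSO 0.1%), in triplicate wells and ≥2 biological replicates, for 72 h at 37°C. Reagent was added after equilibration to RT, with 30 min dark incubation before luminescence. Signals were normalized to DMSO wells and GI50 obtained by curve fitting. Curve error bars are SEM.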

The next series has as its system THP-1 cells. In words: Proliferation assay. Format: cell-based. The following applies: Homo sapiens, THP-1, 72 h. Put shortly:
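THP-1 cells were grown in RPMI-1640 with 0.05 mM 2-mercaptoethanol and 10% FBS. Cells were plated 5,000/well with ≥5 two-fold dilutions of test compound (top 50 μM, 0.1% DMSO final), in triplicate wells with ≥2 biological replicates.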

The test system of a further series is NOMO-1 cells. The series can be described thus: Proliferation assay. Format: cell-based. The settings on record: Homo sapiens, NOMO-1, 72 h. Put shortly:
as §1

The test system of a further series is SET-2 cells. In words: Proliferation assay. The following applies: Homo sapiens, SET-2, 72 h. The series is classed as cell-based. Put shortly:
as §1

Another series relates to MA93 cells. In words: Proliferation assay. Format: cell-based. The settings on record: Homo sapiens, 72 h. Put shortly:
(§2)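 CellTiter-Glo at 2,000 cells/well. MA93 Ras and MA93 FLT3/ITD were maintained in IMDM/20% FBS. Parental MA93 received IMDM/20% FBS plus 10 ng/mL human SCF, TPO, FLT3L, IL3 and IL6. Dosing used ≥5 two-fold dilutions from 50 μM top, 0.1% DMSO final, in triplicate wells with ≥2 biological replicates. Plates ran 72 h at 37°C, followed by 30 min reagent incubation at RT in the dark. GI50 came from DMSO-normalized luminescence.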

A further series deals with MA93 FLT3-ITD cells. The series can be described thus: Proliferation assay. The following applies: Homo sapiens, 72 h. The series is classed as cell-based. Put shortly: as §2
The test system of series [2] is MV4:11 cells expressing shRNAs against p53. The series can be described thus: Proliferation assay in MV4:11 cells expressing p53 or scrambled shRNAs. Format: cell-based. The settings on record: Homo sapiens, MV4-11, 72 h, MV4:11 expressing p53 shRNA_941, 3-day treatment. Put shortly:
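Proliferation was measured in MV4:11 cells carrying scrambled, p53 sh_427 or p53 sh_941 shRNA. Cells received 3-day test compound treatment in a dose–response series, with GI50 derived from the curves.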

In series [3] the test system is Molm13 clones CRISPR-targeted with EGFP or p53 gRNA. The series can be described thus: Proliferation assay in CRISPR-targeted Molm13 clones. Format: cell-based. The following applies: Homo sapiens, MOLM-13, 72 h, Molm13 clone 2p (p53 gRNA), 3-day treatment.
The test system of series [4] is MV4:11 cells. In words: Growth and viability time course. The series is classed as cell-based, human.
Series [5] deals with MV4:11 cells. The series can be described thus: Cell cycle analysis. The series is classed as cell-based, human. The settings on record: 2 μM, up to 6 days. Put shortly:
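1 million cells were fixed dropwise in ice-cold 70% ethanol (≥2 h, […]) and stained with PI (10 μg/mL) plus RNase for 20 min at RT in the dark. Flow: ≥10,000 events, doublets excluded. Three biological replicates, SEM.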

For series [6], the system named is MV4:11 cells. The series can be described thus: Induction of apoptosis. Format: cell-based, human. The settings on record: 2 μM, up to 6 days. Put shortly: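 MV4:11 cells were exposed 0–6 days to 2 μM test compound, negative control or 0.1% DMSO, with medium and compound refreshed on day 3. Camptothecin (2 μM, 4 h) served as positive control. 5 × 10^5 cells were stained with Alexa Fluor488–annexin V for 15 min, then propidium iodide for 10 min. Flow cytometry recorded ≥10,000 events, with doublet exclusion and quadrants set on unstained cells. Annexin V+/PI− % is from three biological replicates, SEM.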

For series [7], the system named is PARP-1 cleavage in MV4:11 cells. The series can be described thus: Induction of PARP1 cleavage. Format: cell-based, human. The settings on record: 2 μM. Put shortly: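 MV4:11 cells were treated 1, 2, 3 or 6 days with 2 μM test compound, its negative control or 0.1% DMSO. Cleaved PARP-1 was detected by western blot, with histone H3 as loading reference.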
Series [8] has as its system p53 and p21 protein levels in Molm13 cells. The series can be described thus: p53/p21 induction western blot. The following applies: Molm13, 3 μM, 24 h. Format: cell-based, human. Put shortly: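 Treatment lasted 24 h with test compound or its negative control, at 2 μM in MV4:11 and 3 μM in Molm13. Comparators were 2 μM Nutlin-3 or 0.1% DMSO. Four million cells were PBS-washed and lysed 10 min on ice in Kischkel buffer. p53 and p21 were detected by western blot, with histone H3 as loading control.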

Series [9] concerns gene expression in MV4:11 cells. The series can be described thus: RNA-Seq. Format: cell-based, human. The following applies: overlap of RNA-seq and WDR5 ChIP-seq, MV4:11.
Series [10] relates to ribosome protein gene expression in MV4:11 cells. In words: RT-qPCR quantification of RPG mRNA expression. The settings on record: MV4:11, three days, equal concentrations (4 µM) of OICR-9429 and C6. The series is classed as cell-based, human. Put shortly:
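Cells were lysed in Trizol and total RNA isolated on columns with DNase digestion. 1 μg RNA was reverse transcribed with MuLV reverse transcriptase in 20 μl, then diluted three-fold in nuclease-free water before qPCR.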

In series [11] the test system is NPM1 localisation in MV4:11 cells. The series can be described thus: Nucleophosmin. The series is classed as cell-based, human. The following applies: MV4:11, 4 μM, 3 days. Put shortly: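 Cells were cytospun onto slides (100,000 cells, 800 rpm, 3 min) and immunostained for NPM. The per-cell nucleolar-to-nucleoplasmic NPM ratio was quantified from two biological replicates (SD). One-way ANOVA with Dunnett's test versus DMSO.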

In series [12] the test system is gamma-H2AX in MV4:11 cells. The series can be described thus: gamma-H2AX immunofluorescence, DNA damage. The settings on record: MV4:11, 4 µM. The series is classed as cell-based, human. Put shortly: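 Cells were cytospun onto slides (100,000 cells, 800 rpm, 3 min) and immunostained for γ-H2AX. Mean nuclear γ-H2AX signal was quantified and compared with DMSO by one-way ANOVA with Dunnett's test.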

`Cc1nc(F)ccc1-c1cc(Cn2ccn(C)c2=N)cc(C(=O)NCc2ccc(Cl)c(Cl)c2)c1` [Compound C6, N-(3,4-Dichlorobenzyl)-3-(6-fluoro-2-methylpyridin-3-yl)-5-((2-imino-3-methyl-2,3-dihydro-1H-imidazol-1-yl)methyl)benzamide]: in the series with WDR5, the “SPR affinity for WDR5 relative to values calculated by TR-FRET” value is ≤ 2 fold. Also, at MLL1 complex, the “specificity of HMT inhibition among all MLL/SET complexes” value is reported as “specific for MLL1, with little activity against other MLL/SET family members”. At MLL1 complex, the “window of selectivity for MLL1 over other MLL/SET complexes” value is given as ≥ 250 fold. Besides, at MLL1 complex (MLL1 HMT IC50, H3 peptide as substrate), the concentration for half-maximal inhibition (IC50) is ~0.02 µM. Further, the concentration for 50% growth inhibition (GI50) with MV4:11 cells [1] (Homo sapiens, MV4-11, 72 h) is 2 µM; with MV4:11 cells [1], 3.2 ± 0.213 µM; with THP-1 cells it was > 50 µM; in the series with NOMO-1 cells, > 50 µM; with SET-2 cells, > 50 µM; in the series with MA93 cells, 5.04 ± 0.431 µM. Besides, the GI50 was 2.47 ± 0.137 µM in the series with MA93 FLT3-ITD cells, 15 µM in series [2] and 18 µM in series [3]. For the same compound, the “inhibition of proliferation, live cells over time” value in the series on MV4:11 cells [4] (2 μM (GI50 concentration), 1-6 days) is reported as “inhibition of proliferation can be detected within a few days of treatment”. The “cellular viability over time” value in the series on MV4:11 cells [4] (2 μM, between 2 and 6 days of treatment) is “progressive decrease in cellular viability”. For the same compound, the “cell-cycle distribution, sub-G1 DNA content” value with MV4:11 cells [5] is listed as “time-dependent increase in cells with a sub-G1 DNA content”. Moreover, in the series on MV4:11 cells [6], the “annexin V staining, apoptotic cells” value is “appearance of apoptotic cells”. Moreover, the “time to detection of cleaved PARP-1” value in series [7] is ≤ 24 h. The “p53 and p21 protein induction” value in [8] is “p53 and p21 are also induced”. The “number of WDR5-bound genes induced” value in series [9] came out at 1. Also, the “number of WDR5-bound genes repressed” value in [9] came out at 59. The “transcription of RPGs” value in series [10] is “inhibited the transcription of RPGs”. Further, in series [11], the “NPM1 distribution, nucleolar stress” value is “redistribution of nucleophosmin (NPM1) from the nucleolus to the nucleoplasm”. Also, the “DNA damage response, accumulation of γ-H2AX foci” value in series [12] is listed as “does not induce a robust DNA damage response”.
